Assay results taken from ChEMBL document CHEMBL1122519, “Bispyridinamines: a new class of topical antimicrobial agents as inhibitors of dental plaque” (1984).

Legend:
[1] = tested on: Escherichia coli; experiment: Antimicrobial minimum inhibitory concentration against Escherichia coli AB1932-1; assay type: functional
Procedure, shortened: (§1)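 Serial twofold tube dilution in tryptose phosphate broth. Each compound was prepared as a 1000 μg/mL aqueous stock and diluted in double-strength broth, then 2×10^5 cells were added. Tubes were incubated aerobically at 37 °C for 24 h. The MIC was taken as the lowest concentration with no visible growth.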

[2] = tested on: Escherichia coli; experiment: Minimum inhibitory concentration against Escherichia coli (Vogel); assay type: functional; procedure, shortened: as §1
[3] = tested on: Escherichia coli; experiment: Antimicrobial minimum inhibitory concentration against Escherichia coli 100/B22; assay type: functional; procedure, shortened: as §1
[4] = tested on: Klebsiella pneumoniae; experiment: Minimum inhibitory concentration against Klebsiella pneumonia 39645; assay type: functional; procedure, shortened: as §1
[5] = tested on: Proteus mirabilis; experiment: Minimum antimicrobial inhibitory concentration against Proteus mirabilis MGH-1; assay type: functional; procedure, shortened: as §1
[6] = tested on: Pseudomonas aeruginosa; experiment: Minimum antimicrobial inhibitory concentration against Pseudomonas aeruginosa MGH-2; assay type: functional; procedure, shortened: as §1
[7] = tested on: Staphylococcus aureus; experiment: Minimum antimicrobial inhibitory concentration against Staphylococcus aureus; assay type: functional; procedure, shortened: as §1
[8] = tested on: Streptococcus mutans; experiment: Minimum plaque inhibitory concentration using a standard test organism, Streptococcus mutans OMZ-61; assay type: functional, organism-based
Procedure, shortened: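 Ceramic hydroxylapatite plates were soaked twice for 1 min each in compound at […] (aqueous), air-dried and rinsed, then hung in sucrose beef-extract medium (pH 7.0) inoculated with late-log S. mutans OMZ-61. Incubation was anaerobic at 37 °C for 24 h, and treatment plus reinoculation were repeated for a second 24 h. Plaque was stained with 1% FD&C Red No. 3 and scored visually. The value is the lowest concentration giving no plaque while medium growth matched control.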

Compound	MIC [1]	MIC [2]	MIC [3]	MIC [4]	MIC [5]	MIC [6]	MIC [7]	Concentration [8]
Br.Br.CCCCCCCCCCCCN=c1ccn(CCCCCCCCCn2ccc(=NCCCCCCCCCCCC)cc2)cc1	> 62.5 µg/mL	62.5 µg/mL	62.5 µg/mL	> 62.5 µg/mL	62.5 µg/mL	> 62.5 µg/mL	7.8 µg/mL	0.1%
Br.Br.CCCCCCCN=c1ccn(CCCCn2ccc(=NCCCCCCC)cc2)cc1	7.8 µg/mL	31.3 µg/mL	15.6 µg/mL	> 125 µg/mL	> 250 µg/mL	> 250 µg/mL	1 µg/mL	> 1%
Br.Br.c1cn(CCCCCCn2ccc(=NC3CCCCC3)cc2)ccc1=NC1CCCCC1	125 µg/mL	> 125 µg/mL	> 125 µg/mL	> 125 µg/mL	> 125 µg/mL	> 125 µg/mL	15.6 µg/mL	> 1%
Br.Br.Fc1ccc(N=c2ccn(CCCCCCCCn3ccc(=Nc4ccc(F)cc4)cc3)cc2)cc1	7.8 µg/mL	15.6 µg/mL	15.6 µg/mL	> 62.5 µg/mL	> 125 µg/mL	> 62.5 µg/mL	2 µg/mL	> 1%
Br.Br.CCCCCCCCCCCCN=c1ccn(CCCCCCn2ccc(=NCCCCCCCCCCCC)cc2)cc1	> 62.5 µg/mL	31.3 µg/mL	62.5 µg/mL	> 62.5 µg/mL	> 62.5 µg/mL	> 62.5 µg/mL	7.8 µg/mL	0.1%
Br.Br.N=c1ccn(CCCCCCCCCCn2ccc(=N)cc2)cc1	31.3 µg/mL	62.5 µg/mL	62.5 µg/mL	250 µg/mL	> 500 µg/mL	500 µg/mL	7.8 µg/mL	> 1%
Br.Br.N=c1ccn(CCCCCCCCCCCCn2ccc(=N)cc2)cc1		> 62.5 µg/mL		> 62.5 µg/mL	> 125 µg/mL	> 62.5 µg/mL	2 µg/mL	> 1%
Br.Br.CCCCCCN=c1ccn(CCCCCCCn2ccc(=NCCCCCC)cc2)cc1	7.8 µg/mL	15.6 µg/mL	7.8 µg/mL	15.6 µg/mL	> 125 µg/mL	> 125 µg/mL	0.4 µg/mL	> 1%
Br.Br.CCCCCCCN=c1ccn(CCCCCn2ccc(=NCCCCCCC)cc2)cc1	3.9 µg/mL	31.3 µg/mL	7.8 µg/mL	31.3 µg/mL	> 125 µg/mL	125 µg/mL	0.5 µg/mL	> 1%
Br.Br.N=c1ccn(CCCCCCCCCn2ccc(=N)cc2)cc1		250 µg/mL		500 µg/mL	> 500 µg/mL	> 500 µg/mL	31.3 µg/mL	> 1%
Br.Br.CCCCCCCCCCCCN=c1ccn(CCCCCCCn2ccc(=NCCCCCCCCCCCC)cc2)cc1	62.5 µg/mL	62.5 µg/mL	62.5 µg/mL	> 62.5 µg/mL	62.5 µg/mL	62.5 µg/mL	3.9 µg/mL	0.1%
Br.Br.CCCCCCCCCCCCN=c1ccn(CCCCCCCCCCCCn2ccc(=NCCCCCCCCCCCC)cc2)cc1	> 62.5 µg/mL	> 62.5 µg/mL	> 62.5 µg/mL	> 62.5 µg/mL	> 62.5 µg/mL	> 62.5 µg/mL	31.3 µg/mL	0.1%
Br.Br.c1cn(CCCCCCCCCn2ccc(=NC3CCCCC3)cc2)ccc1=NC1CCCCC1	31.3 µg/mL	31.3 µg/mL	31.3 µg/mL	125 µg/mL	> 500 µg/mL	500 µg/mL	1 µg/mL	> 1%
Br.Br.c1cn(CCCCCCCCn2ccc(=NC3CCCCC3)cc2)ccc1=NC1CCCCC1	31.3 µg/mL	62.5 µg/mL	62.5 µg/mL	> 125 µg/mL	> 125 µg/mL	250 µg/mL	3.9 µg/mL	> 1%
Br.Br.Fc1ccc(N=c2ccn(CCCCCCn3ccc(=Nc4ccc(F)cc4)cc3)cc2)cc1	15.6 µg/mL	31.3 µg/mL	15.6 µg/mL	> 125 µg/mL	> 125 µg/mL	> 62.5 µg/mL	15.6 µg/mL	> 1%
Br.Br.CCCCCCN=c1ccn(CCCCn2ccc(=NCCCCCC)cc2)cc1	62.5 µg/mL	125 µg/mL	125 µg/mL	> 125 µg/mL	> 125 µg/mL	> 250 µg/mL	7.8 µg/mL	
Br.Br.CCCCCCN=c1ccn(CCCCCn2ccc(=NCCCCCC)cc2)cc1	31.3 µg/mL	125 µg/mL	62.5 µg/mL	> 125 µg/mL	> 250 µg/mL	> 125 µg/mL	2 µg/mL	

Further lines, with some results ahead:

MIC [1]	MIC [2]	MIC [3]	MIC [4]	MIC [5]	MIC [6]	MIC [7]	Compound	Concentration [8]
7.8 µg/mL	15.6 µg/mL	15.6 µg/mL	> 125 µg/mL	> 125 µg/mL	125 µg/mL	0.5 µg/mL	Br.Br.CCCCC(CC)CN=c1ccn(CCCCCn2ccc(=NCC(CC)CCCC)cc2)cc1 (stereo unspecified)	> 1%
7.8 µg/mL	15.6 µg/mL	15.6 µg/mL	> 125 µg/mL	> 125 µg/mL	> 125 µg/mL	0.2 µg/mL	Br.Br.c1cn(CCCCCCCCCCn2ccc(=NC3CCCCC3)cc2)ccc1=NC1CCCCC1	> 1%
3.9 µg/mL	15.6 µg/mL	15.6 µg/mL	500 µg/mL	500 µg/mL	500 µg/mL	3.9 µg/mL	CS(=O)(=O)O.CS(=O)(=O)O.Clc1ccc(N=c2ccn(CCCCCCn3ccc(=Nc4ccc(Cl)cc4)cc3)cc2)cc1	> 1%
31.3 µg/mL	7.8 µg/mL	15.6 µg/mL	31.3 µg/mL	15.6 µg/mL	15.6 µg/mL	2 µg/mL	Br.Br.CCCCCCCCCCN=c1ccn(CCCCCCCCCCCCn2ccc(=NCCCCCCCCCC)cc2)cc1	0.1%
7.8 µg/mL	2 µg/mL	3.9 µg/mL	15.6 µg/mL	7.8 µg/mL	7.8 µg/mL	1 µg/mL	Br.Br.CCCCCCCCCCN=c1ccn(CCCCCCCCCn2ccc(=NCCCCCCCCCC)cc2)cc1	0.01%
125 µg/mL	3.9 µg/mL	3.9 µg/mL	> 125 µg/mL	> 125 µg/mL	> 125 µg/mL	1 µg/mL	Br.Br.Clc1ccc(N=c2ccn(CCCCCCCn3ccc(=Nc4ccc(Cl)cc4)cc3)cc2)cc1	> 1%
3.9 µg/mL	3.9 µg/mL	3.9 µg/mL	7.8 µg/mL	3.9 µg/mL	7.8 µg/mL	1 µg/mL	Br.Br.CCCCCCCCCCN=c1ccn(CCCCCCCn2ccc(=NCCCCCCCCCC)cc2)cc1	0.01%
1 µg/mL	1 µg/mL	0.5 µg/mL	1 µg/mL	7.8 µg/mL	15.6 µg/mL	0.2 µg/mL	CCCCCCN=c1ccn(CCCCCCCCCCCCn2ccc(=NCCCCCC)cc2)cc1.Cl.Cl	0.01%
1.6 µg/mL	3.1 µg/mL	3.1 µg/mL	31.3 µg/mL	125 µg/mL	125 µg/mL	0.4 µg/mL	CS(=O)(=O)O.CS(=O)(=O)O.Clc1ccc(N=c2ccn(CCCCCCCCn3ccc(=Nc4ccc(Cl)cc4)cc3)cc2)cc1	> 1%
2 µg/mL	7.8 µg/mL	3.9 µg/mL	125 µg/mL	> 125 µg/mL	> 250 µg/mL	0.5 µg/mL	Br.Br.CCCCC(CC)CN=c1ccn(CCCCCCn2ccc(=NCC(CC)CCCC)cc2)cc1 (stereo unspecified)	> 1%
1 µg/mL	2 µg/mL	1 µg/mL	3.9 µg/mL	3.9 µg/mL	2 µg/mL	1 µg/mL	CCCCCCCN=c1ccn(CCCCCCCCCCCCCCn2ccc(=NCCCCCCC)cc2)cc1.Cl.Cl	0.01%
0.8 µg/mL	1.6 µg/mL	1.6 µg/mL	3.1 µg/mL	> 125 µg/mL	62.5 µg/mL	0.4 µg/mL	CS(=O)(=O)O.CS(=O)(=O)O.Clc1ccc(N=c2ccn(CCCCCCCCCCn3ccc(=Nc4ccc(Cl)cc4)cc3)cc2)cc1	> 1%
1 µg/mL	1 µg/mL	1 µg/mL	7.8 µg/mL	125 µg/mL	125 µg/mL	0.3 µg/mL	Br.Br.CCCCC(CC)CN=c1ccn(CCCCCCCCCn2ccc(=NCC(CC)CCCC)cc2)cc1 (stereo unspecified)	0.004%
1 µg/mL	1 µg/mL	2 µg/mL	7.8 µg/mL	> 125 µg/mL	125 µg/mL	0.6 µg/mL	Br.Br.Clc1ccc(N=c2ccn(CCCCCCCCCn3ccc(=Nc4ccc(Cl)cc4)cc3)cc2)cc1	> 1%
1 µg/mL	1 µg/mL	1 µg/mL	2 µg/mL	15.6 µg/mL	3.9 µg/mL	1 µg/mL	CCCCCCCCN=c1ccn(CCCCCCCCCn2ccc(=NCCCCCCCC)cc2)cc1.Cl.Cl	0.003%
15.6 µg/mL	7.8 µg/mL	15.6 µg/mL	31.3 µg/mL	7.8 µg/mL	15.6 µg/mL	2 µg/mL	Br.Br.CCCCCCCCCCN=c1ccn(CCCCCCCCCCn2ccc(=NCCCCCCCCCC)cc2)cc1	0.01%
1 µg/mL	1 µg/mL	1 µg/mL	2 µg/mL	3.9 µg/mL	3.9 µg/mL	0.5 µg/mL	Br.Br.CCCCC(CC)CN=c1ccn(CCCCCCCCCCCCn2ccc(=NCC(CC)CCCC)cc2)cc1 (stereo unspecified)	0.004%
